The results in this text go back to ChEMBL document CHEMBL4118098, “Discovery of DS28120313 as a potent orally active hepcidin production inhibitor: Design and optimization of novel 4,6-disubstituted indazole derivatives” (Bioorg Med Chem Lett, 2017).

One data set concerns Mus musculus. Briefly: Antiinflammatory activity in C57BL/6J mouse assessed as reduction in recombinant mouse IL-6 induced serum hepcidin level at 30 mg/kg, po pretreated for 30 mins followed by IL-6 challenge and measured after 4 hrs by LC-MS/MS analysis. Type of data set: functional, organism-based. The method in brief:
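Male C57BL/6J mice, 9 weeks old, were dosed orally at 30 mg/kg (0.5% methylcellulose suspension, n = 4) 30 min before intravenous mouse IL-6. Blood was taken 4 h after IL-6 and serum hepcidin concentration measured. The comparison was against a 0.5% MC vehicle group, with a saline group included, by t-test.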

Data set [1] can be described thus: Metabolic stability in pooled CD1 mouse liver microsomes assessed as parent compound remaining at 1 uM after 30 mins by LC-MS/MS analysis. In kind it is ADME, microsome. To be noted: read-out: Stability. On the technique in general: Liver microsomes are a subcellular fraction often used to study metabolism.
Data set [2] concerns the target Tyrosine-protein kinase ABL1 (Homo sapiens) (UniProt P00519). Briefly: Inhibition of ABL (unknown origin) at 0.164 uM relative to control.
Data set [3] deals with Serine/threonine-protein kinase Chk2 (Homo sapiens) (UniProt O96017). The data set is described as follows: Inhibition of CHK2 (unknown origin) at 0.164 uM relative to control.
Sequence of Serine/threonine-protein kinase Chk2 (Homo sapiens) (O96017 whole entry): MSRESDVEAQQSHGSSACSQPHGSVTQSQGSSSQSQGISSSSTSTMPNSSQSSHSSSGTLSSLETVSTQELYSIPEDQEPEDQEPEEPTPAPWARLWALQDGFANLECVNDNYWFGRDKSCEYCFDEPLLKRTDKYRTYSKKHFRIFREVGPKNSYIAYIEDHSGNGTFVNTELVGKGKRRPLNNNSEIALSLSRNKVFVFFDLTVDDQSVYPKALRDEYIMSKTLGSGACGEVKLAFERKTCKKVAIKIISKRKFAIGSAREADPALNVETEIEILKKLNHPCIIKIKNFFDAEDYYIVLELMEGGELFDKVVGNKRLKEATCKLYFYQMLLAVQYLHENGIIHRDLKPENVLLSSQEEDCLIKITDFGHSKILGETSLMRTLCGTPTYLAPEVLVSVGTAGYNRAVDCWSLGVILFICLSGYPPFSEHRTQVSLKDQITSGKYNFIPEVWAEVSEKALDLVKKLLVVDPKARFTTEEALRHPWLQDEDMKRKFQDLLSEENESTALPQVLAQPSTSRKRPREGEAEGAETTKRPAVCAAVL
In data set [4] the target is Protein kinase C gamma type (Homo sapiens) (UniProt P05129). Briefly: Inhibition of PKC-gamma (unknown origin) at 0.164 uM relative to control.
Data set [5] concerns the target Protein kinase C epsilon type (Homo sapiens) (UniProt Q02156). The data set is described as follows: Inhibition of PKC-epsilon (unknown origin) at 0.164 uM relative to control.
Data set [6] concerns the target AMPK alpha2/beta1/gamma1 (Homo sapiens) (UniProt P54646+P54619+Q9Y478). The data set is described as follows: Inhibition of AMPK-alpha2/beta1/gamma1 (unknown origin) at 0.164 uM relative to control. In kind it is protein-complex assay.
The target of data set [7] is Fibroblast growth factor receptor 1 (Homo sapiens) (UniProt P11362). The data set is described as follows: Inhibition of FGFR1 (unknown origin) at 0.164 uM relative to control.
Data set [8] concerns the target Mitogen-activated protein kinase kinase kinase kinase 4 (Homo sapiens) (UniProt O95819). The data set is described as follows: Inhibition of HGK (unknown origin) at 0.164 uM relative to control.
Data set [9] concerns Tyrosine-protein kinase ABL1 (Homo sapiens), P00519 [Q252H]. Briefly: Inhibition of Abl Q252H mutant (unknown origin) at 0.164 uM relative to control.
The target in data set [10] is Vascular endothelial growth factor receptor 3 (Homo sapiens) (UniProt P35916). The data set is described as follows: Inhibition of FLT4 (unknown origin) at 0.164 uM relative to control.
Sequence of Vascular endothelial growth factor receptor 3 (Homo sapiens) (P35916 whole entry): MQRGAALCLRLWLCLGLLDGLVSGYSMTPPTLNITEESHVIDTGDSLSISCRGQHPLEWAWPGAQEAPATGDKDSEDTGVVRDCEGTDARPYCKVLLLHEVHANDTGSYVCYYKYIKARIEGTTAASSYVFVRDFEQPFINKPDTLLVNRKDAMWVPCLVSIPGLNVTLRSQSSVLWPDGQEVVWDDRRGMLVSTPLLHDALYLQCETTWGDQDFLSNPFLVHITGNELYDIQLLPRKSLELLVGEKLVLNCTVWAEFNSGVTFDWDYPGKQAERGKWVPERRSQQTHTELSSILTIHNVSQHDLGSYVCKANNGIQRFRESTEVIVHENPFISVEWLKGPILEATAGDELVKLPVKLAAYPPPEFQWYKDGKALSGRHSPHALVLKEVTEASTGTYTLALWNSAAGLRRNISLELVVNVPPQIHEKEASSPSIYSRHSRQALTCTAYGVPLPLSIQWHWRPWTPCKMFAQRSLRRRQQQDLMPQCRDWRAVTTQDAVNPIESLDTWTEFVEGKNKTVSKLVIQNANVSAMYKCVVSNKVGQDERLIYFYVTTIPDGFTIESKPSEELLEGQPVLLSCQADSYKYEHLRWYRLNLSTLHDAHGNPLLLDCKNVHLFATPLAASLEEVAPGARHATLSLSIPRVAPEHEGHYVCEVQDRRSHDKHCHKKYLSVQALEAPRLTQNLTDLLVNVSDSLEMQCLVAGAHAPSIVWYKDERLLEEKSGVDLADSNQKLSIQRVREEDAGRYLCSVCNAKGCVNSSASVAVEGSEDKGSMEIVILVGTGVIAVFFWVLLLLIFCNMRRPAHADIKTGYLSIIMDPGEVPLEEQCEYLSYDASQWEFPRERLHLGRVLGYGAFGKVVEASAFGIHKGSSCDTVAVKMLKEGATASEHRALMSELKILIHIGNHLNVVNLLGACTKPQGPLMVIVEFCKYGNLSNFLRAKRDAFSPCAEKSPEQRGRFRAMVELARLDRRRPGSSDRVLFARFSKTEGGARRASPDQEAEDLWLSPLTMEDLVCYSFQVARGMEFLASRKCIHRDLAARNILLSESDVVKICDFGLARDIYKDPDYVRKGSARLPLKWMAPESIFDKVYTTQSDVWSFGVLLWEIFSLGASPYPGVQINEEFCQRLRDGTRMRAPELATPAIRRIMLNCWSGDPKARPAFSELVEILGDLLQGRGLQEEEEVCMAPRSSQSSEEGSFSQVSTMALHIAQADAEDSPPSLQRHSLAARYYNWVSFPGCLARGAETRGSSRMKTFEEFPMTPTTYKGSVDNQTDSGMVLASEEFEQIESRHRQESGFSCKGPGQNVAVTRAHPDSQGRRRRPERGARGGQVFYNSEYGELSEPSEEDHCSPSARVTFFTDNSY
Data set [11] relates to Tyrosine-protein kinase ABL1 (Homo sapiens), P00519 [G250E]. Briefly: Inhibition of ABL1 G250E mutant (unknown origin) at 0.164 uM relative to control.
In data set [12] the test system is Platelet-derived growth factor receptor alpha (Homo sapiens), P16234 [D842V]. Briefly: Inhibition of PDGFRA D842V mutant (unknown origin) at 0.164 uM relative to control.
Data set [13] has as its target Calcium/calmodulin-dependent protein kinase type 1D (Homo sapiens) (UniProt Q8IU85). The data set is described as follows: Inhibition of CamK1d (unknown origin) at 0.164 uM relative to control.
In data set [14] the target is Serine/threonine-protein kinase Nek6 (Homo sapiens) (UniProt Q9HC98). Briefly: Inhibition of NEK6 (unknown origin) at 0.164 uM relative to control.
Data set [15] concerns Leucine-rich repeat serine/threonine-protein kinase 2 (Homo sapiens), Q5S007 [G2019S]. Briefly: Inhibition of LRRK2 G2019S mutant (unknown origin) at 0.164 uM relative to control.
Data set [16] concerns the target Platelet-derived growth factor receptor alpha (Homo sapiens) (UniProt P16234). Briefly: Inhibition of PDGFR alpha (unknown origin) at 0.164 uM relative to control.
Data set [17] concerns the target Tyrosine-protein kinase Fer (Homo sapiens) (UniProt P16591). Briefly: Inhibition of Fer (unknown origin) at 0.164 uM relative to control.
The target of data set [18] is Calcium/calmodulin-dependent protein kinase type II subunit gamma (Homo sapiens) (UniProt Q13555). The data set is described as follows: Inhibition of CaMK2-gamma (unknown origin) at 0.164 uM relative to control.
For data set [19], the target named is Macrophage-stimulating protein receptor (Homo sapiens) (UniProt Q04912). Briefly: Inhibition of MST1R (unknown origin) at 0.164 uM relative to control.
Data set [20] concerns the target Ephrin type-A receptor 8 (Homo sapiens) (UniProt P29322). Briefly: Inhibition of EPHA8 (unknown origin) at 0.164 uM relative to control.
For data set [21], the target named is Tyrosine-protein kinase JAK3 (Homo sapiens) (UniProt P52333). Briefly: Inhibition of JAK3 (unknown origin) at 0.164 uM relative to control.
Data set [22] deals with Proto-oncogene tyrosine-protein kinase receptor Ret (Homo sapiens), P07949 [M918T]. The data set is described as follows: Inhibition of RET M918T mutant (unknown origin) at 0.164 uM relative to control.
Data set [23] addresses Casein kinase I isoform gamma-3 (Homo sapiens) (UniProt Q9Y6M4). The data set is described as follows: Inhibition of CK1-gamma3 (unknown origin) at 0.45 uM relative to control.
For data set [24], the target named is Mitogen-activated protein kinase 3 (Homo sapiens) (UniProt P27361). The data set is described as follows: Inhibition of Erk1 (unknown origin) at 0.19 uM relative to control.
Data set [25] has as its target Calcium/calmodulin-dependent protein kinase type II subunit alpha (Homo sapiens) (UniProt Q9UQM7). The data set is described as follows: Inhibition of CaMK2a (unknown origin) at 0.19 uM relative to control.
Data set [26] has as its target Maternal embryonic leucine zipper kinase (Homo sapiens) (UniProt Q14680). The data set is described as follows: Inhibition of MELK (unknown origin) at 0.19 uM relative to control.
Data set [27] has as its target Tyrosine-protein kinase Lyn (Homo sapiens) (UniProt P07948). Briefly: Inhibition of LYNB (unknown origin) at 0.19 uM relative to control.
The target in data set [28] is Misshapen-like kinase 1 (Homo sapiens) (UniProt Q8N4C8). Briefly: Inhibition of MINK (unknown origin) at 0.19 uM relative to control.
The test system of data set [29] is Tyrosine-protein kinase ABL1 (Homo sapiens), P00519 [G250E]. Briefly: Inhibition of ABL1 G250E mutant (unknown origin) at 0.19 uM relative to control.
The target of data set [30] is Receptor tyrosine-protein kinase erbB-4 (Homo sapiens) (UniProt Q15303). Briefly: Inhibition of HER4 (unknown origin) at 0.19 uM relative to control.
Data set [31] deals with PAS domain-containing serine/threonine-protein kinase (Homo sapiens) (UniProt Q96RG2). The data set is described as follows: Inhibition of PASK (unknown origin) at 0.19 uM relative to control.
Data set [32] deals with Death-associated protein kinase 3 (Homo sapiens) (UniProt O43293). The data set is described as follows: Inhibition of ZIPK (unknown origin) at 0.19 uM relative to control.
Sequence of Death-associated protein kinase 3 (Homo sapiens) (O43293 whole entry, looked up, canonical isoform): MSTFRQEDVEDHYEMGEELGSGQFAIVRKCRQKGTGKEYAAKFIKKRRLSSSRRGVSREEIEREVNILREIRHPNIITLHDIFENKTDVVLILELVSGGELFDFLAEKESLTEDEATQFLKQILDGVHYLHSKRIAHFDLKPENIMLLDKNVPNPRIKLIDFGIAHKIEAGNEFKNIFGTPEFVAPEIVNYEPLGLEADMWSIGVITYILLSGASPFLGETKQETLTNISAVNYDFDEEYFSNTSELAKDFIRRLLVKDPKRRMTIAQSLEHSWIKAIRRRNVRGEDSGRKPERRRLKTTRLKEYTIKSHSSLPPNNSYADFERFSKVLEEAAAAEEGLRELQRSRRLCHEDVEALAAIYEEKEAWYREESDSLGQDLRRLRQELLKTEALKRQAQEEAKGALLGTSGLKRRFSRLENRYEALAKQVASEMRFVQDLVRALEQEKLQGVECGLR
Data set [33] has as its target Casein kinase I isoform gamma-1 (Homo sapiens) (UniProt Q9HCP0). The data set is described as follows: Inhibition of CK1-gamma1 (unknown origin) at 0.19 uM relative to control.
Data set [34] deals with SRSF protein kinase 3 (Homo sapiens) (UniProt Q9UPE1). The data set is described as follows: Inhibition of MSSK1 (unknown origin) at 0.19 uM relative to control.
The subject of data set [35] is Fibroblast growth factor receptor 4 (Homo sapiens), P22455 [V550L]. The data set is described as follows: Inhibition of FGFR4 V550L mutant (unknown origin) at 0.19 uM relative to control.

By inhibition is commonly meant the change of the read-out against control, counted positive when it falls.

Activity calls are given as the source filed them. No cut-off for these calls is given here.

Sequence of Tyrosine-protein kinase Fer (Homo sapiens) (P16591 whole entry, looked up): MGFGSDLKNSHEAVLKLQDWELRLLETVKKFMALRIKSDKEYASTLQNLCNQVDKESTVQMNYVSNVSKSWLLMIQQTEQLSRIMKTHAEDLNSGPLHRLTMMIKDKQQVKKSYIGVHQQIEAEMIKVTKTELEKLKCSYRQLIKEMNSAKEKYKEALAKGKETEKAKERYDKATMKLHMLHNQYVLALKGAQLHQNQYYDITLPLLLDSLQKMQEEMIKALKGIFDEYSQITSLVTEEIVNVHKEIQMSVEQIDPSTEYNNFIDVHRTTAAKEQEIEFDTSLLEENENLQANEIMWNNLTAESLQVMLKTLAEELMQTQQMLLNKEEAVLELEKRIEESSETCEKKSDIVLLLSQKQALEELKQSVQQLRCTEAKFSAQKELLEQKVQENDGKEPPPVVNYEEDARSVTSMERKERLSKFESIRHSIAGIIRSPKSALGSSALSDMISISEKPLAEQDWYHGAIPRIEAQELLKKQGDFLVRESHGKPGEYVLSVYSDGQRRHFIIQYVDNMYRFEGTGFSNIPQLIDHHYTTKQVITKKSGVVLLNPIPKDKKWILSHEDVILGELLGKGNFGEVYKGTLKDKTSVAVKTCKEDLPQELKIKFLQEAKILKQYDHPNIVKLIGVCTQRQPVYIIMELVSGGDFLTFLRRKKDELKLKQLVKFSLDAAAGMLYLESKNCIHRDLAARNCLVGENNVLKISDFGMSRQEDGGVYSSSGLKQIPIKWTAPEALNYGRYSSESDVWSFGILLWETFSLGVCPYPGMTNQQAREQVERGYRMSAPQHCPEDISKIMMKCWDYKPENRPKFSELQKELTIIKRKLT
Sequence of Fibroblast growth factor receptor 4 (Homo sapiens), P22455 [V550L] (P22455 whole entry V550L): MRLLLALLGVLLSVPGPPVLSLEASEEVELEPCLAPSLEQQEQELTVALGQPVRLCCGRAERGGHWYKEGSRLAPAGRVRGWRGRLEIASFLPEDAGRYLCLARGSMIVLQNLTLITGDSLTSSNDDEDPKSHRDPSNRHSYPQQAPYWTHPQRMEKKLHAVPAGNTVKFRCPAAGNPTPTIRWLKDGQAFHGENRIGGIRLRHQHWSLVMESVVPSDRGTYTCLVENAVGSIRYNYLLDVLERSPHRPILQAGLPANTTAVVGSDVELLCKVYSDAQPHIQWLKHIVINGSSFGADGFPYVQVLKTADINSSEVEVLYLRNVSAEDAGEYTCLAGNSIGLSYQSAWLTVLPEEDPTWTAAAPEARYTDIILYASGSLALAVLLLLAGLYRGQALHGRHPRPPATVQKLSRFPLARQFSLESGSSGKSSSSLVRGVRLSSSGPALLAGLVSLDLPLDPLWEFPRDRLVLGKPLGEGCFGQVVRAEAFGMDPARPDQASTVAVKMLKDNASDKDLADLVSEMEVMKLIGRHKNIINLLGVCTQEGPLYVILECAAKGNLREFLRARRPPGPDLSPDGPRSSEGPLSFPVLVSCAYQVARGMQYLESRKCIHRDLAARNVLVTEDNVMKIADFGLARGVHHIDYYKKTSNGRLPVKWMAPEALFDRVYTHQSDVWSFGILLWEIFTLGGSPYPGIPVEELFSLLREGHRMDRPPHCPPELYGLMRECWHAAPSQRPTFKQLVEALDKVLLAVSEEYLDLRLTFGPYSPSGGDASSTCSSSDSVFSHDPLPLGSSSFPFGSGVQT
Sequence of Calcium/calmodulin-dependent protein kinase type II subunit alpha (Homo sapiens) (Q9UQM7 whole entry): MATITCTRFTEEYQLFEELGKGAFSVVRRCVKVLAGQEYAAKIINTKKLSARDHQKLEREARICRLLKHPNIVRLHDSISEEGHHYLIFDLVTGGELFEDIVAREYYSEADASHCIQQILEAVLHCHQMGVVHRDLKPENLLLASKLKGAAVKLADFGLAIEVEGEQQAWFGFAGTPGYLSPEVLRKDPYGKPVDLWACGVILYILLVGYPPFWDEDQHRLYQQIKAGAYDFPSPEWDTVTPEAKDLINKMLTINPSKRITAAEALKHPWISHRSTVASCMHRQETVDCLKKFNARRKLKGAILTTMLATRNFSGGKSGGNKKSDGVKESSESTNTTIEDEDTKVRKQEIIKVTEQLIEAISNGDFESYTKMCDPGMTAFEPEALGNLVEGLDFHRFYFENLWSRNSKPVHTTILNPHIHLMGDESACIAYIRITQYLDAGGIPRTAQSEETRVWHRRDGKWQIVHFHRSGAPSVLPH
Sequence of Casein kinase I isoform gamma-3 (Homo sapiens) (Q9Y6M4 whole entry, looked up, canonical isoform): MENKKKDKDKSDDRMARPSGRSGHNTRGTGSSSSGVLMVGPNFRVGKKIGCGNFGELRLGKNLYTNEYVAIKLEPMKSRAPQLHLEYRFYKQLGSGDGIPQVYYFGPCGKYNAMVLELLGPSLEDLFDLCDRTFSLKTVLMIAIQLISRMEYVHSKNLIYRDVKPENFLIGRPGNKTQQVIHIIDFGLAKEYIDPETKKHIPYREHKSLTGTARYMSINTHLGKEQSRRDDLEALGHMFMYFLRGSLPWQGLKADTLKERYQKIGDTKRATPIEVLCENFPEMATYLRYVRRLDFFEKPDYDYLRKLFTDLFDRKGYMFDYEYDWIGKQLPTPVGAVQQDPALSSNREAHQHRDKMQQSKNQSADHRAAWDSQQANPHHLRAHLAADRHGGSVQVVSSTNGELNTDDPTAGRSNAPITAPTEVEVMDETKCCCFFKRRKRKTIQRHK

As to `COC(=O)Nc1cc(-c2c(C3CC3)n[nH]c2C)cc2[nH]ncc12`, the result in the data set on Mus musculus was Active. Moreover, the remaining at 0.5 h, 1 µM in [1] worked out at 84%. The inhibition in data set [2] was 7%; in data set [3] it was 9.7%; in [4], -2.7%; in data set [5] it was -4%; in [6], 0.3%; in [7] it was 9.7%. In addition, the inhibition in data set [8] is 5%; in data set [9], 0.3%; in [10], 5.3%; in data set [11] it was 7.3%; in [12] it was 23.7%; in [13], -9.3%. For the same compound, the inhibition in [14] was 4.3%; in data set [15], 2.3%; in data set [16], 11.7%; in [17], -1.3%; in [18] it was 18%; in data set [19] it was -5%. Moreover, the figures for the inhibition in data set [20], in data set [21] and in data set [22] were -1.7%, 0% and 6.7%, respectively.

As to `Cc1n[nH]c(C)c1-c1ccc2c(NC(=O)c3ccc(N4CCN(C)CC4)cc3)n[nH]c2c1`, the inhibition in data set [23] is -0.7%.

Take `Cc1[nH]nc(C2CC2)c1-c1ccc2c(-c3ccc(N4CCN(C)CC4)nc3)n[nH]c2c1`: the inhibition in [24] is 3.7%; in data set [25] it was -2.3%; in [26], 51%; in [27], 10.7%; in [28] it was 82.7%; in data set [29], 68.3%. Besides, the inhibition is -8.7% in [30]; -3.3% in data set [31]; -2% in [32]; -0.3% in data set [33]; -9.3% in data set [34]; 0.7% in data set [35].
